Laboratory results reported in PubChem BioAssay.
Records with an inconclusive call do not appear. Calls of active or inactive are those of the source.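 Rule for the calls, unless noted: active = cell viability at or below a set limit in both duplicate runs, the limit being the all-compound median minus 4 SD (cut at about 23% in these data, passing the limit was not always enough); inconclusive = no clear call, values can overlap the other calls; inactive = the rest.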

Experiments:
[1] = S. cerevisiae growth inhibition in permissive medium (OD615), pilot counter-assay for S. cerevisiae lifespan shortening project, permissive growth control (AID 705;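 active = growth inhibition above 25% in both replicates, a cutoff set 3 SD above the mean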); conditions: OD615, 24 h, at 10 µM, stronger effect = higher value
How it was run: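 Material: engineered DeaD yeast; compound dosing: one dose 10 µM, DMSO 0.25% final; measure: yeast growth inhibition indicated by reduced 24 h OD615; detection: OD615 turbidity read; incubation: cells pre-grown 4 h, then 24 h compound exposure, 30 °C humidified; medium: permissive synthetic complete medium with raffinose and galactose carbon sources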

[2] = S. cerevisiae growth inhibition in restrictive medium, OD615, pilot screen, restrictive growth control, yeast lifespan reduction project (AID 706;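 active = growth inhibition above a set limit, 3 SD over mean compound inhibition, in both replicates, cut at about 43% in these data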;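 note: modified DeaD lifespan yeast strain shifted to restrictive glucose medium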); conditions: OD615, 48 h, at 10 µM, stronger effect = higher value
How it was run: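 material = engineered S. cerevisiae DeaD strain | medium = glucose-based CSMM-D restrictive medium | times = 4 h pre-incubation, 48 h exposure at 30 °C | technique = OD615 absorbance reading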

[3] = doxorubicin toxicity protection in MRP-1 cells – H69AR cells, CellTiter-Glo, duplicate, MRP-1 activator project, pilot screen (AID 807;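 active = viability increase at or above a cutoff of the median across tested compounds plus 3 SD, cut at about 8.5% in these data, passing the limit was not always enough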;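 note: compound pretreatment 18-22 h then 72 h combined with doxorubicin; 0% = doxorubicin alone and 100% = vehicle without doxorubicin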); conditions: H69AR viability with doxorubicin, CellTiter-Glo luminescence; at 10 µM; stronger effect = higher value
[4] = viability of HCT116 without oncogenic beta-catenin – human colon tumor cells, pilot screen (AID 823); conditions: HCT116 beta-catenin knockout viability, CellTiter-Glo, 60 h; at 10 µM; stronger effect = lower value;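 note: 0% = wells killed by 20 µM Hyamine and 100% = untreated DMSO cell wells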
[5] = viability of PTEN-null HCT116 cells – cell-based, HCT116 clonal line, CellTiter-Glo, pilot screen (AID 824;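 active = viability at or below 27.92% in each of two runs, the all-compound median minus 4 SD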;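 note: 0% = 20 µM Hyamine control and 100% = vehicle cell control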); conditions: HCT116 PTEN-deleted viability, 60 h, at 10 µM, stronger effect = lower value
[6] = RAM pathway blockade in budding yeast – dse1pr::URA3 reporter, 5-FOA selection, pilot screen (AID 869;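 active = inhibition over a set limit, the all-compound mean plus 3 SD, in both replicate runs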;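 note: 0% = DMSO wells with no growth and 100% = 10 µM 1-NA-PP1 with full growth; RAM network block rescues cells from 5-FOA so hits raise OD615 growth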); conditions: S. cerevisiae dse1pr::URA3 5-FOA growth, OD615, 2 d; at 10 µM; stronger effect = higher value; strain carries analog-sensitive mutant Cbk1 kinase
[7] = RAM signaling pathway blockade in yeast – S. cerevisiae, Pdr1DBD-CYC8 efflux-inhibited sensitized strain, primary screen (AID 1298;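 active = RAM network inhibition above 8.4% in each of two replicates, 3 SD over the compound average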;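 note: 0% = DMSO untreated cells without growth and 100% = 10 µM 1-NA-PP1 full growth; higher means more yeast growth rescued from 5-FOA killing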); conditions: S. cerevisiae cbk1-as DSE1-URA3 strain, 5-FOA growth OD615, 2 d; at 50 µM; stronger effect = higher value

COC(=O)CC1Oc2ccc(C)cc2NC1=O (configuration not stated)
inactive: growth inhibition [1] -4.56% | growth inhibition [2] -1.75% | viability increase [3] 2.26% | viability [4] 101% | viability [5] 101% | inhibition [6] 0.27% | RAM network inhibition [7] 2.35%

CCN(CC)S(=O)(=O)c1ccc(C(=O)Nc2nnc(C(C)C)s2)cc1
inactive: growth inhibition [1] -12.7% | growth inhibition [2] -1.79% | viability increase [3] 0.3% | viability [4] 104% | viability [5] 95% | inhibition [6] 1.25% | RAM network inhibition [7] 4.27%

Cc1ccc(N(CC(N)=O)C2SC(=O)N(C)C2=O)cc1 (configuration not stated)
inactive: growth inhibition [1] -11.9% | growth inhibition [2] -7.83% | viability increase [3] -2.96% | viability [4] 97.8% | viability [5] 102% | inhibition [6] 1.09% | RAM network inhibition [7] 3.14%

COc1ccccc1C(=O)Nc1nnc(-c2ccc(F)cc2)o1
inactive: growth inhibition [1] -8.41% | growth inhibition [2] -13.1% | viability increase [3] 0.01% | viability [4] 101% | viability [5] 101% | inhibition [6] 0.59% | RAM network inhibition [7] 2.59%

Cc1cc(C)n2nc(SCC#N)nc2n1
inactive: growth inhibition [1] -7.25% | growth inhibition [2] -4.04% | viability increase [3] -2.41% | viability [4] 95.4% | viability [5] 95.4% | inhibition [6] 0.2% | RAM network inhibition [7] 4.36%

CCN1CCN(CCNC(=O)C2CCN(Cc3nc(-c4ccc(Cl)cc4)oc3C)CC2)CC1
inactive: growth inhibition [1] -6.21% | growth inhibition [2] -7.59% | viability increase [3] -3.29% | viability [4] 62.3% | viability [5] 70.1% | inhibition [6] 1.29% | RAM network inhibition [7] 3.67%

Cc1ccc(Cl)cc1NC(=O)Cn1cc2c(n1)CCCC2
inactive: growth inhibition [1] -3.65% | growth inhibition [2] 8.66% | viability increase [3] -2.72% | viability [4] 110% | viability [5] 97% | inhibition [6] -0.18% | RAM network inhibition [7] 0.23%

Cn1c(NC(=O)C(C)(C)Oc2ccc(Cl)cc2)cc(=O)n(C)c1=O
inactive: growth inhibition [1] -1.72% | growth inhibition [2] -8.67% | viability increase [3] -0.77% | viability [4] 94.7% | viability [5] 91.3% | inhibition [6] 2.34% | RAM network inhibition [7] -2.22%

CCCCn1c2nc3ccccc3nc2c2c(=N)oc(C)nc21
inactive: growth inhibition [1] -7.3% | growth inhibition [2] -6.79% | viability increase [3] -4.49% | viability [4] 96.6% | viability [5] 85.1% | inhibition [6] 0.265% | RAM network inhibition [7] 0.62%

O=C(Nc1c(C(=O)N2CCCCC2)cnn1-c1ccccc1)c1ccco1
inactive: growth inhibition [1] -2.23% | growth inhibition [2] -5.33% | viability increase [3] -0.92% | viability [4] 95.2% | viability [5] 95.5% | inhibition [6] 1.14% | RAM network inhibition [7] 0.25%

Cc1cc(=O)oc2c(N)c(O)ccc12
inactive: growth inhibition [1] -4.57% | growth inhibition [2] -11.6% | viability increase [3] -4.95% | viability [4] 101% | viability [5] 98.5% | inhibition [6] 0.53% | RAM network inhibition [7] 1.88%

CCCc1n[nH]c2c1C(=O)C(C(=O)OC)C(C)(C)C2 (configuration not stated)
inactive: growth inhibition [1] -12.6% | growth inhibition [2] -12.8% | viability increase [3] -3.14% | viability [4] 95.9% | viability [5] 95.8% | inhibition [6] 1.14% | RAM network inhibition [7] 4.78%

Cc1ccc(OCCNC(=O)c2ccco2)cc1C
inactive: growth inhibition [1] 0.475% | growth inhibition [2] -5.61% | viability increase [3] -1.46% | viability [4] 102% | viability [5] 101% | inhibition [6] 1.63% | RAM network inhibition [7] -1.46%

COc1cc(CN2CCN(CCOCCO)CC2)cc(OC)c1OC
inactive: growth inhibition [1] -9.5% | growth inhibition [2] -8.52% | viability increase [3] 0.51% | viability [4] 94.5% | viability [5] 96.8% | inhibition [6] 1.11% | RAM network inhibition [7] 4.96%

COc1cc(CC(=O)O)c(C(C)=O)cc1OC
inactive: growth inhibition [1] 0.26% | growth inhibition [2] 0.155% | viability increase [3] -1.29% | viability [4] 100% | viability [5] 102% | inhibition [6] 0.365% | RAM network inhibition [7] -0.36%

CC1Oc2ccccc2C=C1C1/C(=C(/O)c2ccccc2)C(=O)C(=O)N1CCCN(C)C (configuration not stated)
inactive: growth inhibition [1] -3.27% | growth inhibition [2] 2.81% | viability increase [3] -2.78% | viability [4] 95.6% | viability [5] 97% | inhibition [6] -0.25% | RAM network inhibition [7] 0.77%

COc1cccc(C(=O)NC2CC3CCCC(C2)N3CC(=O)Nc2ccc(N(C)C)cc2)c1 (configuration not stated)
inactive: growth inhibition [1] -14.1% | growth inhibition [2] -14.7% | viability increase [3] -0.9% | viability [4] 85.4% | viability [5] 87.8% | inhibition [6] 0.955% | RAM network inhibition [7] 1.97%

Cc1cccc(N2CCN(C(=O)C3CCCN(S(=O)(=O)c4cccc5cccnc45)C3)CC2)c1C (configuration not stated)
inactive: growth inhibition [1] -6.73% | growth inhibition [2] 12.1% | viability increase [3] -4.58% | viability [4] 30.5% | viability [5] 35.8% | inhibition [6] 1.32% | RAM network inhibition [7] 1%

Cn1c(=O)[nH]c(=O)c2c1nc(CN1CCN(c3cccc(Cl)c3)CC1)n2Cc1ccccc1Cl
inactive: growth inhibition [1] -9.22% | growth inhibition [2] -6.86% | viability increase [3] -6.82% | viability [4] 41.1% | viability [5] 32.9% | inhibition [6] 1.39% | RAM network inhibition [7] 4.08%

Cn1c(=O)oc2cc(S(=O)(=O)N3CCc4ccccc4C3)ccc21
inactive: growth inhibition [1] -14.7% | growth inhibition [2] -5.15% | viability increase [3] -2.36% | viability [4] 99.2% | viability [5] 91.9% | inhibition [6] 2.58% | RAM network inhibition [7] 5.77%

CC1=C(C(=O)OCc2ccccc2)C(c2ccc(N3CCOCC3)cc2)NC(=O)N1 (configuration not stated)
inactive: growth inhibition [1] -6.21% | growth inhibition [2] -3.42% | viability increase [3] 0.5% | viability [4] 100% | viability [5] 98.9% | inhibition [6] 0.99% | RAM network inhibition [7] 4.42%

Cc1[nH]c2ccccc2c1Cc1nnc(SCC(N)=O)o1
inactive: growth inhibition [1] 5.65% | growth inhibition [2] -5.42% | viability increase [3] -0.41% | viability [4] 100% | viability [5] 102% | inhibition [6] 1.88% | RAM network inhibition [7] 1.36%

CC1CC(C)(C)Nc2ccc(OC(=O)c3ccco3)cc21 (configuration not stated)
active: viability [4] 1.57% | viability [5] 1.59%
inactive: growth inhibition [1] 7.66% | growth inhibition [2] 5.69% | viability increase [3] -7.85% | inhibition [6] 0.51% | RAM network inhibition [7] 3.36%

CC(C)C(=O)Nc1c(C(=O)c2ccc(F)cc2)oc2ccccc12
inactive: growth inhibition [1] -8.13% | growth inhibition [2] -2.55% | viability increase [3] 0.04% | viability [4] 105% | viability [5] 91.2% | inhibition [6] 1.55% | RAM network inhibition [7] 1.81%

CCOC(=O)C1=C(C)Nc2nc(C)nn2C1c1cc(OC)ccc1OC (configuration not stated)
inactive: growth inhibition [1] 3.21% | growth inhibition [2] 4.81% | viability increase [3] -1.53% | viability [4] 108% | viability [5] 100% | inhibition [6] -1.1% | RAM network inhibition [7] -0.16%

CC1CC(C)CN(C(=O)CSc2nnc(-c3ccc(F)cc3)o2)C1 (configuration not stated)
inactive: growth inhibition [1] -2.08% | growth inhibition [2] 5.43% | viability increase [3] -0.28% | viability [4] 94.5% | viability [5] 99.8% | inhibition [6] 0.645% | RAM network inhibition [7] 2.78%

Nc1nc(NC(=O)c2cccc(S(=O)(=O)N3CCCCCC3)c2)nc(-c2ccccc2)n1
inactive: growth inhibition [1] -1.66% | growth inhibition [2] 6.65% | viability increase [3] -4.04% | viability [4] 74.8% | viability [5] 74.4% | inhibition [6] 3.56% | RAM network inhibition [7] 4.53%

CCOC(=O)Cn1c(=O)oc2cc(S(=O)(=O)Nc3cccc(C)c3)ccc21
inactive: growth inhibition [1] -5.58% | growth inhibition [2] -22.1% | viability increase [3] -0.66% | viability [4] 65.5% | viability [5] 79% | inhibition [6] 1% | RAM network inhibition [7] 2.63%

CCn1cc(C2N3CC4(C)CN2CC(C)(C3)C4=O)c2ccccc21 (configuration not stated)
inactive: growth inhibition [1] -13.9% | growth inhibition [2] -16.4% | viability increase [3] -0.78% | viability [4] 97.3% | viability [5] 100% | inhibition [6] 1.94% | RAM network inhibition [7] 0.48%

CC1=C(C(=O)OCCOc2ccccc2)C(c2ccc(C)o2)C2=C(CC(C)(C)CC2=O)N1 (configuration not stated)
inactive: growth inhibition [1] -17.6% | growth inhibition [2] -10.8% | viability increase [3] -0.88% | viability [4] 78.2% | viability [5] 78.6% | inhibition [6] 1.73% | RAM network inhibition [7] 7.5%

CCc1cc(C(=O)COc2ccccc2F)c(O)cc1O
inactive: growth inhibition [1] -11.9% | growth inhibition [2] 11.9% | viability increase [3] -2.43% | viability [4] 96.1% | viability [5] 99.5% | inhibition [6] -0.155% | RAM network inhibition [7] -0.21%

CCc1cc(C(=O)Cc2cnn(-c3ccccc3)c2)c(O)cc1O
inactive: growth inhibition [1] -6.31% | growth inhibition [2] -9.12% | viability increase [3] -2.95% | viability [4] 101% | viability [5] 99.1% | inhibition [6] 1.42% | RAM network inhibition [7] 3.54%

CCn1c(C(C)NC(C)=O)nc2ccccc21 (configuration not stated)
inactive: growth inhibition [1] -13.6% | growth inhibition [2] -5.8% | viability increase [3] 0.8% | viability [4] 112% | viability [5] 106% | inhibition [6] 2.2% | RAM network inhibition [7] 3.48%

Cc1ccc(-c2nnc3ccc(SC(C)C(=O)O)nn23)cc1 (configuration not stated)
active: growth inhibition [2] 60.9%
inactive: growth inhibition [1] 13.9% | viability increase [3] -1.29% | viability [4] 99.1% | viability [5] 97.8% | inhibition [6] 2.31% | RAM network inhibition [7] 3.9%

Cc1ccc(OCC(=O)n2nc(C)cc2C)c(Br)c1
inactive: growth inhibition [1] -17.8% | growth inhibition [2] -0.465% | viability increase [3] -2.35% | viability [4] 93.9% | viability [5] 94.3% | inhibition [6] 0.89% | RAM network inhibition [7] 0.1%

CCOc1ccccc1NC(=O)CN(c1cc(C)cc(C)c1)S(=O)(=O)c1c(C)noc1C
inactive: growth inhibition [1] -22.6% | growth inhibition [2] -12.1% | viability increase [3] -1.39% | viability [4] 106% | viability [5] 95.1% | inhibition [6] 1.51% | RAM network inhibition [7] 1.81%
